Laboratory results taken from the RNAGym collection of RNA variant scans (doi:10.1002/anie.201605470).

B1: Osa-1-4 twister ribozyme (parent)
chain: CCGCCUAACACUGCCAAUGCCGGUCCCAAGCCCGGAUAAAAGUGGAGGGGGCGG

Variants of: B1
Experiment: self-cleavage, relative activity (ratio to wild type); higher = more cleavage; co-transcriptional
In short: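 A DNA template for a 54-nucleotide Oryza sativa twister ribozyme was synthesised with 97 % wild-type base and 1 % of each other base at the 48 positions downstream of the cleavage site. It was transcribed in vitro for 2 h at 37 °C, allowing co-transcriptional self-cleavage, then reverse-transcribed with a template-switching oligonucleotide, PCR-amplified and deep-sequenced. Cleavage status was scored from reads with or without upstream sequence. Relative activity is fraction cleaved normalised to wild type.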

| Variant | self-cleavage |
| --- | --- |
| A17C G13A | 0.04 |
| A17C G13U | 0.02 |
| A17C G13C | 0.04 |
| A16U A8U | 0.35 |
| A16U A8C | 0.06 |
| A16U A8G | 0.62 |
| A17G C15U | 0.71 |
| A17G C15A | 0.78 |
| A17G C15G | 0.71 |
| A17G C31G | 0.22 |
| A17G C31U | 0.9 |
| A17G C31A | 0.05 |
| A16U C31G | 0.07 |
| A16U C31U | 0.74 |
| A16U C31A | 0.03 |
| A16U U43G | 0.33 |
| A16U U43A | 0.85 |
| A16U U43C | 0.36 |
| A16U G30U | 0.03 |
| A16U G30C | 0.04 |
| A16U G30A | 0.03 |

| Variant | self-cleavage |
| --- | --- |
| A17C A38U | 0.66 |
| A17C A38C | 0.71 |
| A17C A38G | 0.78 |
| A17C C20U | 0.78 |
| A17C C20G | 0.1 |
| A17C C20A | 0.58 |
| A16U G51C | 0.16 |
| A16U G51A | 0.64 |
| A16U G51U | 0.39 |
| A16U G54U | 0.94 |
| A16U G54C | 0.88 |
| A16U G54A | 0.93 |
| A17C C27U | 0.06 |
| A17C C27A | 0.06 |
| A17C C27G | 0.03 |
| A16U A36G | 0.97 |
| A16U A36U | 1.01 |
| A16U A36C | 0.6 |
| A16U U18C | 0.87 |
| A16U U18A | 0.89 |
| A16U U18G | 0.66 |

| Variant | self-cleavage |
| --- | --- |
| A16U C26A | 0.03 |
| A16U C26G | 0.11 |
| A16U C26U | 0.9 |
| A16U G22U | 0.84 |
| A16U G22A | 0.99 |
| A16U G22C | 0.11 |
| A17C C32U | 0.05 |
| A17C C32G | 0.08 |
| A17C C32A | 0.06 |
| A16U A40C | 0.07 |
| A16U A40G | 0.38 |
| A16U A40U | 0.55 |
| A17G A8C | 0.12 |
| A17G A8G | 0.63 |
| A17G A8U | 0.49 |
| A17G A36U | 1.01 |
| A17G A36G | 0.99 |
| A17G A36C | 0.82 |
| A17C G19C | 0.04 |
| A17C G19A | 0.06 |
| A17C G19U | 0.04 |

| Variant | self-cleavage |
| --- | --- |
| A16U A29C | 0.04 |
| A16U A29U | 0.11 |
| A16U A29G | 0.18 |
| A17G A40C | 0.09 |
| A17G A40G | 0.89 |
| A17G A40U | 0.83 |
| A17C C33A | 0.05 |
| A17C C33U | 0.16 |
| A17C C33G | 0.04 |
| A17C A40U | 0.16 |
| A17C A40G | 0.28 |
| A17C A40C | 0.06 |
| A16U C32U | 0.13 |
| A16U C32G | 0.11 |
| A16U C32A | 0.08 |
| A17C G22C | 0.05 |
| A17C G22A | 0.21 |
| A17C G22U | 0.06 |
| A17C G45C | 0.05 |
| A17C G45U | 0.14 |
| A17C G45A | 0.24 |
